Results published in PubChem BioAssay.
Activity calls are given as the source filed them.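 How the source made its calls, unless noted: active means GFP response above 150% of the DMSO level; inconclusive means fewer than 70 events counted for a yeast strain; inactive means the rest.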

Key:
[1] = RPL19A-GFP modulators, yeast TOR pathway, confirmation, cell-based, S. cerevisiae, flow cytometry, cherry picks, mother/daughter gates (AID 2270;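 active means GFP response below 50% of the DMSO control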); settings: S. cerevisiae RPL19A-GFP strain, 3 h, at 10 µM, stronger effect = lower value, 100 = same GFP as DMSO wells
[2] = LAP4-GFP expression modulators in yeast, confirmation, cell-based, cherry picks, flow cytometry, mother/daughter gates (AID 2271;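 active means GFP response above 150% of the DMSO control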;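 further: ratio of sample to DMSO plate mean so 100% equals DMSO level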); settings: S. cerevisiae LAP4-GFP strain, 3 h, at 10 µM, stronger effect = higher value, 100 means same as DMSO control
Procedure, shortened: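 Test system: GFP-fusion yeast strain / Amount: 0.2 OD600 cells / Buffer or medium: SC medium / Dosing: 10 µM single dose / Incubation: compound exposure 3 h at 30 °C, end-over-end rotation / Detection: HT flow cytometry, GFP fluorescence channel / Evaluation: median GFP fluorescence as percent of plate-mean DMSO wells / Control set: DMSO-only negative wells, rapamycin 400 ng/mL positive wells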

[3] = modulators of MEP2-GFP levels in yeast, confirmation, S. cerevisiae, flow cytometry GFP, cherry picks (AID 2272;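 active means GFP response above 150% of the DMSO control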;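 further: ratio of well signal to plate DMSO mean so 100% equals DMSO level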); settings: S. cerevisiae MEP2-GFP strain, 3 h, at 10 µM, stronger effect = higher value
[4] = AGP1-GFP expression modulators, hit retest, confirmation, cell-based, flow cytometry, S. cerevisiae, cherry picks (AID 2273);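 further: median GFP channel fluorescence over the whole cell population gate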; settings: S. cerevisiae AGP1-GFP strain, 3 h, at 10 µM
[5] = modulators of CIT2-GFP expression in yeast, confirmation, S. cerevisiae, GFP fusion, cherry picks, mother/daughter gates (AID 2274); settings: S. cerevisiae CIT2-GFP strain, flow cytometry, 3 h, at 10 µM, stronger effect = higher value
[6] = measured here: daughter cell gate
[7] = measured here: mother cell gate
[8] = measured here: daughter cell gate response
[9] = measured here: mother cell gate response

Compound: CCOC(=O)C(=Cc1ccc(F)cc1)C(=O)OCC
- GFP response vs DMSO [1]: 101% (inactive)
- GFP response vs DMSO [1, 6]: 101%
- GFP response vs DMSO [1, 7]: 100%
- GFP response relative to DMSO [2]: 107% (inactive)
- GFP response relative to DMSO [2, 8]: 102%
- GFP response relative to DMSO [2, 9]: 111%
- GFP response vs DMSO [3]: 100% (inactive)
- GFP response, % of DMSO [4]: 96.7% (inactive)
- GFP response, % of DMSO [5]: 93.9% (inactive)
- GFP response, % of DMSO [5, 6]: 94.8%
- GFP response, % of DMSO [5, 7]: 92.3%

Compound: CCN=C(NCC)SC1CC(=O)N(c2cccc(OCC)c2)C1=O (stereo not given)
- GFP response vs DMSO [1]: 99.2% (inactive)
- GFP response vs DMSO [1, 6]: 97.1%
- GFP response vs DMSO [1, 7]: 98.4%
- GFP response relative to DMSO [2]: 101% (inactive)
- GFP response relative to DMSO [2, 8]: 99.2%
- GFP response relative to DMSO [2, 9]: 98.3%
- GFP response vs DMSO [3]: 100% (inactive)
- GFP response, % of DMSO [4]: 101% (inactive)
- GFP response, % of DMSO [5]: 103% (inactive)
- GFP response, % of DMSO [5, 6]: 103%
- GFP response, % of DMSO [5, 7]: 102%

Compound: O=C(OCc1cc(Cl)ccc1OC(F)F)c1ccc([N+](=O)[O-])o1
- GFP response vs DMSO [1]: 97% (inactive)
- GFP response vs DMSO [1, 6]: 99.8%
- GFP response vs DMSO [1, 7]: 94%
- GFP response relative to DMSO [2]: 114% (inactive)
- GFP response relative to DMSO [2, 8]: 110%
- GFP response relative to DMSO [2, 9]: 120%
- GFP response vs DMSO [3]: 100% (inactive)
- GFP response, % of DMSO [4]: 95.7% (inactive)
- GFP response, % of DMSO [5]: 95.2% (inactive)
- GFP response, % of DMSO [5, 6]: 98.1%
- GFP response, % of DMSO [5, 7]: 92.3%

Compound: Cc1cc(=O)oc2c(C(=O)/C=C\c3cccs3)c(O)ccc12
- GFP response vs DMSO [1]: 98% (inactive)
- GFP response vs DMSO [1, 6]: 100%
- GFP response vs DMSO [1, 7]: 95.3%
- GFP response relative to DMSO [2]: 145% (inactive)
- GFP response relative to DMSO [2, 8]: 136%
- GFP response relative to DMSO [2, 9]: 154%
- GFP response vs DMSO [3]: 107% (inactive)
- GFP response, % of DMSO [4]: 101% (inactive)
- GFP response, % of DMSO [5]: 95.9% (inactive)
- GFP response, % of DMSO [5, 6]: 99.2%
- GFP response, % of DMSO [5, 7]: 91.9%

Compound: CSC1=NC(=O)/C(=C/c2ccc(SC)cc2)S1
- GFP response vs DMSO [1]: 95.1% (inactive)
- GFP response vs DMSO [1, 6]: 78%
- GFP response vs DMSO [1, 7]: 92.5%
- GFP response relative to DMSO [2]: 138% (inactive)
- GFP response relative to DMSO [2, 8]: 115%
- GFP response relative to DMSO [2, 9]: 134%
- GFP response vs DMSO [3]: 110% (inactive)
- GFP response, % of DMSO [4]: 107% (inactive)
- GFP response, % of DMSO [5]: 75% (inactive)
- GFP response, % of DMSO [5, 6]: 78.1%
- GFP response, % of DMSO [5, 7]: 70.3%

Compound: O=C(CN1C(=O)c2cccc3cccc(c23)C1=O)N1CCCCCC1
- GFP response vs DMSO [1]: 102% (inactive)
- GFP response vs DMSO [1, 6]: 101%
- GFP response vs DMSO [1, 7]: 101%
- GFP response relative to DMSO [2]: 97% (inactive)
- GFP response relative to DMSO [2, 8]: 94.2%
- GFP response relative to DMSO [2, 9]: 98.4%
- GFP response vs DMSO [3]: 94.7% (inactive)
- GFP response, % of DMSO [4]: 100% (inactive)
- GFP response, % of DMSO [5]: 100% (inactive)
- GFP response, % of DMSO [5, 6]: 101%
- GFP response, % of DMSO [5, 7]: 101%

Compound: COc1cccc(CC(=O)OC(C)C(=O)Nc2ncc(Cl)cc2Cl)c1 (stereo not given)
- GFP response vs DMSO [1]: 101% (inactive)
- GFP response vs DMSO [1, 6]: 99.8%
- GFP response vs DMSO [1, 7]: 101%
- GFP response relative to DMSO [2]: 96.2% (inactive)
- GFP response relative to DMSO [2, 8]: 97.2%
- GFP response relative to DMSO [2, 9]: 97.2%
- GFP response vs DMSO [3]: 102% (inactive)
- GFP response, % of DMSO [4]: 91.1% (inactive)
- GFP response, % of DMSO [5]: 97.8% (inactive)
- GFP response, % of DMSO [5, 6]: 98.1%
- GFP response, % of DMSO [5, 7]: 95.5%

Compound: Cc1ccc(Nc2c(-c3ccccn3)nc3ccc(C)cn23)cc1
- GFP response vs DMSO [1]: 97.4% (inactive)
- GFP response vs DMSO [1, 6]: 106%
- GFP response vs DMSO [1, 7]: 98.6%
- GFP response relative to DMSO [2]: 148% (inactive)
- GFP response relative to DMSO [2, 8]: 137%
- GFP response relative to DMSO [2, 9]: 153%
- GFP response vs DMSO [3]: 108% (inactive)
- GFP response, % of DMSO [4]: 82.9% (inactive)
- GFP response, % of DMSO [5]: 105% (inactive)
- GFP response, % of DMSO [5, 6]: 121%
- GFP response, % of DMSO [5, 7]: 93.3%

Compound: CCc1nnc(N2C(=O)c3cccc4cccc(c34)C2=O)s1
- GFP response vs DMSO [1]: 94.5% (inactive)
- GFP response vs DMSO [1, 6]: 95%
- GFP response vs DMSO [1, 7]: 93.3%
- GFP response relative to DMSO [2]: 94.1% (inactive)
- GFP response relative to DMSO [2, 8]: 92.9%
- GFP response relative to DMSO [2, 9]: 94.4%
- GFP response vs DMSO [3]: 108% (inactive)
- GFP response, % of DMSO [4]: 98.8% (inactive)
- GFP response, % of DMSO [5]: 100% (inactive)
- GFP response, % of DMSO [5, 6]: 101%
- GFP response, % of DMSO [5, 7]: 99.3%

Compound: O=C(c1ccccc1F)N1CCN(c2ccccc2)CC1
- GFP response vs DMSO [1]: 97% (inactive)
- GFP response vs DMSO [1, 6]: 97.9%
- GFP response vs DMSO [1, 7]: 97.6%
- GFP response relative to DMSO [2]: 99.2% (inactive)
- GFP response relative to DMSO [2, 8]: 101%
- GFP response relative to DMSO [2, 9]: 98.3%
- GFP response vs DMSO [3]: 105% (inactive)
- GFP response, % of DMSO [4]: 95.2% (inactive)
- GFP response, % of DMSO [5]: 98.3% (inactive)
- GFP response, % of DMSO [5, 6]: 101%
- GFP response, % of DMSO [5, 7]: 98.5%

Compound: CCCCNc1c(-c2ccc(SC(C)CC)cc2)nc2ccccn12 (stereo not given)
- GFP response vs DMSO [1]: 94.2% (inactive)
- GFP response vs DMSO [1, 6]: 88.6%
- GFP response vs DMSO [1, 7]: 95.8%
- GFP response relative to DMSO [2]: 120% (inactive)
- GFP response relative to DMSO [2, 8]: 114%
- GFP response relative to DMSO [2, 9]: 124%
- GFP response vs DMSO [3]: 109% (inactive)
- GFP response, % of DMSO [4]: 93.3% (inactive)
- GFP response, % of DMSO [5]: 92.6% (inactive)
- GFP response, % of DMSO [5, 6]: 89.9%
- GFP response, % of DMSO [5, 7]: 91.4%

Compound: CCOC(=O)COc1c(Cl)cc(/C=C2\N=C(C)OC2=O)cc1OC
- GFP response vs DMSO [1]: 105% (inactive)
- GFP response vs DMSO [1, 6]: 105%
- GFP response vs DMSO [1, 7]: 103%
- GFP response relative to DMSO [2]: 109% (inactive)
- GFP response relative to DMSO [2, 8]: 108%
- GFP response relative to DMSO [2, 9]: 113%
- GFP response vs DMSO [3]: 104% (inactive)
- GFP response, % of DMSO [4]: 98.9% (inactive)
- GFP response, % of DMSO [5]: 103% (inactive)
- GFP response, % of DMSO [5, 6]: 105%
- GFP response, % of DMSO [5, 7]: 99.8%

Compound: CCOc1ccc(C(=O)/C=C/c2ccc(SC)cc2)cc1
- GFP response vs DMSO [1]: 98% (inactive)
- GFP response vs DMSO [1, 6]: 100%
- GFP response vs DMSO [1, 7]: 96.8%
- GFP response relative to DMSO [2]: 102% (inactive)
- GFP response relative to DMSO [2, 8]: 99.1%
- GFP response relative to DMSO [2, 9]: 103%
- GFP response vs DMSO [3]: 101% (inactive)
- GFP response, % of DMSO [4]: 102% (inactive)
- GFP response, % of DMSO [5]: 100% (inactive)
- GFP response, % of DMSO [5, 6]: 99.2%
- GFP response, % of DMSO [5, 7]: 80.9%

Compound: CCCC(=O)Nc1ccc(NC(=O)c2cc3ccccc3o2)c(OC)c1
- GFP response vs DMSO [1]: 98.8% (inactive)
- GFP response vs DMSO [1, 6]: 98.4%
- GFP response vs DMSO [1, 7]: 98%
- GFP response relative to DMSO [2]: 98.2% (inactive)
- GFP response relative to DMSO [2, 8]: 99.1%
- GFP response relative to DMSO [2, 9]: 98.4%
- GFP response vs DMSO [3]: 103% (inactive)
- GFP response, % of DMSO [4]: 102% (inactive)
- GFP response, % of DMSO [5]: 97.3% (inactive)
- GFP response, % of DMSO [5, 6]: 99.2%
- GFP response, % of DMSO [5, 7]: 87%

Compound: CC(=O)Nc1cccc(Oc2ccc(-c3noc(C)n3)cc2)c1
- GFP response vs DMSO [1]: 95.8% (inactive)
- GFP response vs DMSO [1, 6]: 93.4%
- GFP response vs DMSO [1, 7]: 96.3%
- GFP response relative to DMSO [2]: 101% (inactive)
- GFP response relative to DMSO [2, 8]: 99.1%
- GFP response relative to DMSO [2, 9]: 102%
- GFP response vs DMSO [3]: 107% (inactive)
- GFP response, % of DMSO [4]: 93.6% (inactive)
- GFP response, % of DMSO [5]: 97.3% (inactive)
- GFP response, % of DMSO [5, 6]: 95.6%
- GFP response, % of DMSO [5, 7]: 96.8%
